Reference: ChEMBL document CHEMBL4706762, “Massively Parallel Optimization of the Linker Domain in Small Molecule Dimers Targeting a Toxic r(CUG) Repeat Expansion” (ACS Med Chem Lett, 2021)
The source made the active and inactive calls. No cut-off for these calls is given here.

Legend:
[1] = Drug localization in nucleus of DM1-patient derived myotubes at 5 uM measured after 24 hrs by live-cell fluorescence microscopy; assay type: ADME, subcellular; details: human, myotube
Method in brief: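 DM1 patient myotubes bearing 1300 r(CUG) repeats given 5 μM agent; subcellular localization followed via intrinsic fluorescence of the H RNA-binding modules.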

[2] = Cytotoxicity against DM1-patient derived myotubes assessed as change in cellular morphology at 1 uM measured after 48 hrs; details: human, myotube
Method in brief: (§1)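 Cell morphology of DM1 patient-derived myotubes inspected during 48 h splicing treatment at 5 μM; agents altering morphology were re-tested at 1 μM.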

[3] = Cytotoxicity against DM1-patient derived myotubes assessed as change in cellular morphology at 5 uM measured after 48 hrs; details: human, myotube; method in brief: as §1
r(CUG) repeat expansion [4] = assay: Binding affinity to r(CUG)exp RNA repeat in DM1-patient derived myotubes assessed as improvement in MBNL1 exon 5 splicing defect at 1 uM measured after 48 hrs by RT-qPCR analysis relative to control; details: Homo sapiens, Myotube
Method in brief: (§2)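 DM1 patient-derived myotubes (1300 r(CUG) repeats) treated 48 h, then MBNL1 exon 5 splicing rescue measured. Single-dose screens at 5 μM or 1 μM, where 1 μM was used if 5 μM altered morphology, n = 3. Dose–response also run, n = 6. SD shown; one-way ANOVA.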

r(CUG) repeat expansion [5] = assay: Binding affinity to r(CUG)exp RNA repeat in DM1-patient derived myotubes assessed as improvement in MBNL1 exon 5 splicing defect measured after 48 hrs by RT-qPCR analysis; assay type: tissue-based; details: Homo sapiens, Myotube, dose 0.04-1 µM
r(CUG) repeat expansion [6] = assay: Binding affinity to r(CUG)exp RNA repeat in DM1-patient derived myotubes assessed as improvement in MBNL1 exon 5 splicing defect at 0.2 uM measured after 48 hrs by RT-qPCR analysis relative to control; details: Homo sapiens, Myotube; method in brief: as §2
r(CUG) repeat expansion [7] = assay: Binding affinity to r(CUG)exp RNA repeat in DM1-patient derived myotubes assessed as improvement in MBNL1 exon 5 splicing defect at 5 uM measured after 48 hrs by RT-qPCR analysis relative to control; details: Homo sapiens, Myotube; method in brief: as §2
r(CUG) repeat expansion [8] = assay: Binding affinity to r(CUG)12 RNA repeat (unknown origin) measured after 10 mins by fluorescence assay; assay type: nucleic-acid assay
r(CUG) repeat expansion [9] = assay: Binding affinity to 5'-biotinylated r(CUG)12 RNA repeat (unknown origin) assessed as disruption of r(CUG)12-His-tagged MBNL1 complex formation preincubated for 15 mins followed by MBNL1 addition and measured after 15 mins by TR-FRET assay; assay type: nucleic-acid assay

| Drug uptake [1] | Activity (r(CUG) repeat expansion [4]) | Activity (r(CUG) repeat expansion [5]) | Activity (r(CUG) repeat expansion [6]) | Activity (r(CUG) repeat expansion [7]) | EC50 (r(CUG) repeat expansion [8]) | IC50 (r(CUG) repeat expansion [9]) | SMILES | Activity [2] | Activity [3] |
| --- | --- | --- | --- | --- | --- | --- | --- | --- | --- |
| Active | Active |  |  |  |  |  | CNCCCCN(CC(=O)N(CCCCNC)CC(=O)N(CCN)CC(=O)N(CCCNC(=O)CCCOc1cccc(-c2nc3ccc(-c4nc5cc(N6CCN(C)CC6)ccc5[nH]4)cc3[nH]2)c1)CC(N)=O)C(=O)CN(C)C(=O)CCCOc1cccc(-c2nc3ccc(-c4nc5cc(N6CCN(C)CC6)ccc5[nH]4)cc3[nH]2)c1 | Non-Toxic | Toxic |
| Active | inactive |  |  | 30% | 1.14 µM | 32.2 µM | CCCN(CC(=O)N(CCC)CC(=O)N(CCC)CC(=O)N(CCC)CC(=O)N(CC(N)=O)Cc1cn(CCCNC(=O)CCCOc2ccc(-c3nc4ccc(-c5nc6cc(N7CCN(C)CC7)ccc6[nH]5)cc4[nH]3)cc2)nn1)C(=O)CNCc1cn(CCCNC(=O)CCCOc2cccc(-c3nc4ccc(-c5nc6cc(N7CCN(C)CC7)ccc6[nH]5)cc4[nH]3)c2)nn1 |  |  |
| Active |  |  |  |  |  |  | CNCCCCN(CC(=O)N(CCCNC(=O)CCCOc1cccc(-c2nc3ccc(-c4nc5cc(N6CCN(C)CC6)ccc5[nH]4)cc3[nH]2)c1)CC(N)=O)C(=O)CN(CCCCNC)C(=O)CN(CCO)C(=O)CN(Cc1cccnc1)C(=O)CCCOc1cccc(-c2nc3ccc(-c4nc5cc(N6CCN(C)CC6)ccc5[nH]4)cc3[nH]2)c1 |  | Non-Toxic |

Continued, compound first:

| SMILES | Drug uptake [1] | Activity (r(CUG) repeat expansion [4]) | Activity (r(CUG) repeat expansion [5]) | Activity (r(CUG) repeat expansion [6]) | Activity (r(CUG) repeat expansion [7]) | EC50 (r(CUG) repeat expansion [8]) | IC50 (r(CUG) repeat expansion [9]) | Activity [2] | Activity [3] |
| --- | --- | --- | --- | --- | --- | --- | --- | --- | --- |
| COc1ccc(CN(CC(=O)N(CCCNC(=O)CCCOc2cccc(-c3nc4ccc(-c5nc6cc(N7CCN(C)CC7)ccc6[nH]5)cc4[nH]3)c2)CC(N)=O)C(=O)CN(Cc2cccnc2)C(=O)CN(C(=O)CN(C)C(=O)CCCOc2cccc(-c3nc4ccc(-c5nc6cc(N7CCN(C)CC7)ccc6[nH]5)cc4[nH]3)c2)C2CC2)cc1 | Active | Active | Dose-dependent effect | 2% |  |  |  | Non-Toxic | Toxic |
| CNCCCCN(CC(=O)N(CC(=O)N(CC(=O)N(CCO)CC(=O)N(CCCNC(=O)CCCOc1cccc(-c2nc3ccc(-c4nc5cc(N6CCN(C)CC6)ccc5[nH]4)cc3[nH]2)c1)CC(N)=O)C1CCCCC1)Cc1cccnc1)C(=O)CCCOc1cccc(-c2nc3ccc(-c4nc5cc(N6CCN(C)CC6)ccc5[nH]4)cc3[nH]2)c1 | Active |  |  |  |  |  |  |  | Non-Toxic |
| CNCCCCN(CC(=O)N(CCCNC(=O)CCCOc1cccc(-c2nc3ccc(-c4nc5cc(N6CCN(C)CC6)ccc5[nH]4)cc3[nH]2)c1)CC(N)=O)C(=O)CN(Cc1ccc(OC)cc1)C(=O)CN(CCCCNC)C(=O)CN(C(=O)CCCOc1cccc(-c2nc3ccc(-c4nc5cc(N6CCN(C)CC6)ccc5[nH]4)cc3[nH]2)c1)C1CCCCC1 | Active | inactive |  |  |  |  |  | Non-Toxic | Toxic |
| CNCCCCN(CC(=O)N(CC(=O)N(CCCNC(=O)CCCOc1cccc(-c2nc3ccc(-c4nc5cc(N6CCN(C)CC6)ccc5[nH]4)cc3[nH]2)c1)CC(N)=O)C1CC1)C(=O)CN(CCOC)C(=O)CN(CCO)C(=O)CCCOc1cccc(-c2nc3ccc(-c4nc5cc(N6CCN(C)CC6)ccc5[nH]4)cc3[nH]2)c1 | Active |  |  |  |  |  |  |  | Non-Toxic |
